From ChEMBL document CHEMBL1140321, “Synthesis and biological evaluation of acyclic 3-[(2-hydroxyethoxy)methyl] analogues of antiviral furo- and pyrrolo[2,3-d]pyrimidine nucleosides” (J Med Chem, 2005)

Key:
HEL [1] = assay: Concentration required to inhibit vesicular stomatitis virus induced cytopathogenicity in HEL cells by 50%; assay type: functional, cell-based; details: Homo sapiens
HEL [2] = assay: Concentration required to inhibit human cytomegalovirus strain AD169 induced cytopathogenicity in HEL cells by 50%; assay type: functional, cell-based
HEL [3] = assay: Concentration required to inhibit herpes simplex virus type 1 induced cytopathogenicity in HEL cells by 50%; assay type: functional, cell-based; details: Homo sapiens
HEL [4] = assay: Concentration required to inhibit human cytomegalovirus strain Davis induced cytopathogenicity in HEL cells by 50%; assay type: functional, cell-based
HEL [5] = assay: Concentration required to inhibit Varicella-Zoster virus (strain 07/1) induced cytopathogenicity in HEL cells by 50%; assay type: functional, cell-based; details: Homo sapiens
HEL [6] = assay: Concentration required to inhibit Varicella-Zoster virus (strain OKA) induced cytopathogenicity in HEL cells by 50%; assay type: functional, cell-based; details: Homo sapiens
HEL [7] = assay: Concentration required to inhibit herpes simplex virus type 2 induced cytopathogenicity in HEL cells by 50%; assay type: functional, cell-based; details: Homo sapiens
CCRF-CEM [8] = assay: Concentration required to inhibit human immunodeficiency virus-2 (strain ROD) induced cytopathogenicity in CEM cells by 50%; assay type: functional, cell-based
Summary of the method: (§1)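 Human CEM cells (~3 × 10^5 cells/cm³) were infected with 100 CCID50/mL of HIV-1(IIIB) or HIV-2(ROD) and seeded into wells with compound dilutions. After 4 days at 37 °C, HIV-induced giant-cell formation was examined microscopically and EC50 was taken as the concentration giving 50% inhibition.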

HEL [9] = assay: Concentration required to inhibit vaccinia virus induced cytopathogenicity in HEL cells by 50%; assay type: functional, cell-based; details: Homo sapiens
CCRF-CEM [10] = assay: Concentration required to inhibit human immunodeficiency virus-1 (strain IIIb) induced cytopathogenicity in CEM cells by 50%; assay type: functional, cell-based; summary of the method: as §1
HEL [11] = assay: Concentration required to inhibit cell proliferation in HEL cells by 50%; assay type: functional; details: Homo sapiens
HEL [12] = assay: Concentration required to cause a microscopically visible alteration of cell morphology in HEL cells; assay type: functional; details: Homo sapiens

| SMILES | EC50 (HEL [1]) | EC50 (HEL [2]) | EC50 (HEL [3]) | EC50 (HEL [4]) | EC50 (HEL [5]) | EC50 (HEL [6]) | EC50 (HEL [7]) | EC50 (CCRF-CEM [8]) | EC50 (HEL [9]) | EC50 (CCRF-CEM [10]) | CC50 (HEL [11]) | MCC (HEL [12]) |
| --- | --- | --- | --- | --- | --- | --- | --- | --- | --- | --- | --- | --- |
| CCCCCCCc1cc2cn(COCCO)c(=O)nc2o1 | > 200 µM | > 80 µM | > 200 µM | > 80 µM | > 80 µM | > 80 µM | > 200 µM | > 50 µM | > 200 µM | > 50 µM | 140 µM | 400 µM |
| CCCCCCc1cc2cn(COCCO)c(=O)nc2o1 | > 16 µM | > 80 µM | > 16 µM | > 80 µM | 151 µM | 173 µM | > 16 µM | > 50 µM | > 16 µM | > 50 µM | > 200 µM | ≥ 400 µM |
| CCCCCCCCCCc1cc2cn(COCCO)c(=O)nc2o1 | > 16 µM | > 400 µM | > 16 µM | > 80 µM | > 80 µM | > 80 µM | > 16 µM | > 250 µM | > 16 µM | > 250 µM | > 200 µM | 400 µM |
| CCCCCCCCCC#Cc1cc2cn(COCCO)c(=O)nc2o1 | > 40 µM | > 4 µM | > 40 µM | 5.2 µM | 7.1 µM | 2.6 µM | > 40 µM | > 10 µM | > 40 µM | > 10 µM | > 50 µM | ≥ 20 µM |
| CCCCCCCCCc1cc2cn(COCCO)c(=O)nc2o1 | > 200 µM | > 400 µM | > 200 µM | > 400 µM | 10 µM | 41 µM | > 200 µM | > 250 µM | > 200 µM | > 250 µM | ≥ 100 µM | ≥ 16 µM |
| CCCCC#Cc1cc2cn(COCCO)c(=O)nc2o1 | > 200 µM | > 100 µM | > 200 µM | > 100 µM | > 50 µM | > 50 µM | > 200 µM | > 50 µM | > 200 µM | > 50 µM | > 50 µM | > 100 µM |
| CCCCCCCCCCCc1cc2cn(COCCO)c(O)nc-2n1 | > 40 µM | > 16 µM | > 40 µM | > 16 µM | 10 µM | 16 µM | > 40 µM | > 10 µM | > 40 µM | > 10 µM | 41 µM | 80 µM |
| CCCCc1cc2cn(COCCO)c(=O)nc2o1 | > 400 µM | > 400 µM | > 400 µM | > 400 µM | > 400 µM | ≥ 100 µM | > 400 µM | > 250 µM | > 400 µM | > 250 µM | > 200 µM | > 400 µM |
| O=c1[nH]c(=O)n([C@H]2C[C@H](O)[C@@H](CO)O2)cc1/C=C/Br [BRIVUDINE] | > 500 µM | > 100 µM | 0.16 µM | > 100 µM | > 108 µM | 0.03 µM | 300 µM | > 50 µM | 60 µM | > 50 µM | ≥ 400 µM | > 400 µM |
| CCCCCc1cc2cn(COCCO)c(=O)nc2o1 | > 400 µM | > 400 µM | > 400 µM | > 400 µM | > 400 µM | > 400 µM | > 400 µM | > 250 µM | > 400 µM | > 50 µM | > 200 µM | > 400 µM |
| CCCCCCCCc1cc2cn(COCCO)c(O)nc-2n1 | > 80 µM | > 16 µM | > 80 µM | > 16 µM | > 16 µM | > 16 µM | > 80 µM | > 50 µM | > 80 µM | > 50 µM | 65 µM | 80 µM |
| OCCOCn1cc2ccnc-2nc1O | > 400 µM | > 400 µM | > 400 µM | > 400 µM | > 400 µM | > 400 µM | > 400 µM | > 250 µM | > 400 µM | > 250 µM | > 200 µM | > 400 µM |
| CCCCCCCCC#Cc1cc2cn(COCCO)c(=O)nc2o1 | > 40 µM | > 4 µM | > 40 µM | 5.2 µM | 8.5 µM | > 5 µM | > 40 µM | > 10 µM | > 40 µM | > 10 µM | 42 µM | ≥ 20 µM |
| CCCCCCCCc1cc2cn(COCCO)c(=O)nc2o1 | > 16 µM | 31 µM | > 16 µM | 10 µM | > 16 µM | 11 µM | > 16 µM | > 50 µM | > 16 µM | > 50 µM | > 200 µM | ≥ 80 µM |
| CCCCCCc1cc2cn(COCCO)c(O)nc-2n1 | > 80 µM | 400 µM | > 80 µM | 253 µM | 151 µM | 206 µM | > 80 µM | > 50 µM | > 80 µM | > 50 µM | > 200 µM | > 400 µM |
| CCCCCC#Cc1cc2cn(COCCO)c(=O)nc2o1 | > 200 µM | > 20 µM | > 200 µM | 58 µM | > 50 µM | > 50 µM | > 200 µM | > 50 µM | > 200 µM | > 50 µM | > 50 µM | ≥ 100 µM |
| CCCCCCC#Cc1cc2cn(COCCO)c(=O)nc2o1 | > 200 µM | 40 µM | > 200 µM | > 20 µM | 100 µM | 100 µM | > 200 µM | – | > 200 µM | > 50 µM | > 50 µM | > 200 µM |
| CCCCCCCCCc1cc2cn(COCCO)c(O)nc-2n1 | > 80 µM | > 16 µM | > 80 µM | > 16 µM | > 16 µM | > 16 µM | > 80 µM | > 50 µM | > 80 µM | > 50 µM | – | > 80 µM |
